Shown is part of a subset that was picked to be rich in hits.
B2AR ag: agonists of human beta-2 adrenergic receptor inducing internalization; actives 0.43% (n = 340,000); Am2.2-beta2AR cells, FAP receptor internalization, flow cytometry; response, % (concentration not given with the values); P07550;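 active means response above a set limit, near 3 SD of response in nonfluorescent compounds, cut at about 42% in these data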
Target sequence (P07550 whole entry, looked up): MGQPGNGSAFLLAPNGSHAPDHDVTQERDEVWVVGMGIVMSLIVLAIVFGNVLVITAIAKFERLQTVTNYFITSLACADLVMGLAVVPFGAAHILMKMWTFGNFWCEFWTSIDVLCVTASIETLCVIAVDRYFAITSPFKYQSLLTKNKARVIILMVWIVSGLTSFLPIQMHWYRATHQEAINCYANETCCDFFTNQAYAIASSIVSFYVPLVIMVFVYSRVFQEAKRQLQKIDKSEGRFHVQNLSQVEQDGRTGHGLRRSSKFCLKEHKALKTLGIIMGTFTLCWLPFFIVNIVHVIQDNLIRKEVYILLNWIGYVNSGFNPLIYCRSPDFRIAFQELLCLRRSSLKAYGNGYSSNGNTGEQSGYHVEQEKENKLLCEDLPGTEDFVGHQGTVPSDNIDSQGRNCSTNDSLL
Dynein transport: dynein cargo transport inhibition; 3617.4 mouse cells, GR-EGFP nuclear translocation imaging; test concentration mostly 20 µM; stimulated with dexamethasone, 1 µM; stronger effect = lower value; z-score, hits read low; actives 0.47% (n = 220,000);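 active means plate z-score of nuclear minus cytoplasmic receptor signal below a set negative limit, without overly bright fluorescence or cell loss, cut at about -3.5 in these data, passing the limit was not always enough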;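 further: z-score of nuclear minus cytoplasmic ring GR-EGFP intensity difference per well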
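Buffer or medium: tetracycline-free induction medium containing charcoal-stripped FBS / Reagent: dexamethasone agonist, 1.0 µM final, for 30 min / Technique: automated 10x imaging of fixed Hoechst-stained cells / Times: induction 48 h, compound 1 h, agonist 30 min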
p-CIP stab down: lowers stability of the mouse p/CIP coactivator protein; decrease of EGFP signal, % at 10 µM; Q05BA5; actives 0.01% (n = 290,000); AID 1984; F442A p/CIP-EGFP cells, EGFP fluorescence, 16 h;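 active means EGFP signal decrease of at least 30% at 10 µM or well 3 SD below plate mean, unless failing retest; inactive means the rest, including hits failing retest or dose response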
CHOP inhibitor: CHOP inhibition in unfolded protein response. CHO-K1 CHOP-promoter luciferase, tunicamycin-induced, 15-18 h. inhibition, % at 10 µM. actives 3.8% (n = 220,000). AID 2732;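 active means compounds that reduced the stress-induced luciferase reporter signal by more than about 70% of percent inhibition, limit read from the data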
UPR CHOP act: activators of apoptotic arm of unfolded protein response (CHOP); activation, % at 10 µM; actives 0.34% (n = 330,000); CHO-CHOP luciferase reporter, UPR activation, luminescence; percent of tunicamycin response over DMSO baseline; AID 449763;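 active means at 10 µM dose, activation of 40% or more, normalized to positive control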
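assay system = CHO CHOP reporter cells | amount = 500 CHO-CHOP cells per well | buffer or medium = F12 with 10% FBS | incubation = 16-18 h cell attachment, then 6 h compound exposure, 37 °C | detection = luminescence read with Steady-Glo | read-out = percent activation relative to tunicamycin control | controls = tunicamycin high control, DMSO low control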
UPR XBP1 act: adaptive UPR (XBP1) activation. activation, % at 20 µM. CHO-XBP1 luciferase reporter, IRE1-XBP1 UPR activation, luminescence; percent of tunicamycin response, DMSO as zero. actives 0.33% (n = 330,000);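 active means versus positive control, 20 µM dose yields 30% or more activation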
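Material: CHO cell line with stable XBP1 luciferase reporter; schedule: 16-18 h cell attachment at 37 °C, then 6 h compound exposure; signal: glow luminescence from Steady-Glo reagent; medium: serum-containing F12 medium, 10% FBS; benchmarks: tunicamycin 10 µg/mL and vehicle-only wells; read-out: percent activation relative to tunicamycin reference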
Dynein inh conf: dynein cargo transport inhibition, confirmation; actives 69% (n = 1,000); shares compounds with Dynein transport; calls only at 20 µM; 3617.4 GR-EGFP nuclear translocation imaging, dexamethasone-induced;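 active means inhibition of receptor movement into the nucleus at or above a set limit in both runs, with normal cell brightness and cell count; inconclusive means limit reached in only one run, brightness and count normal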;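 further: dexamethasone at 1 µM final in well for 30 min; nuclear minus cytoplasmic GR-EGFP mean intensity difference in channel 2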
CHOP confirm: confirmation of CHOP induction inhibitors | actives 45% (n = 2,100) | inhibition, % at 10 µM | CHO-CHOP promoter luciferase reporter, tunicamycin-induced, luminescence | AID 504437 | shares compounds with CHOP inhibitor;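 active means mean of three repeat readings of reporter signal inhibition above a set limit, cut at about 70% in these data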
Of the large screens only hits and unclear results are named; the others gave an inactive call (follow-up assays come after a bar, where shown).

CCN1C/C(=C/c2ccc(OC)c(O)c2)C(=O)/C(=C/c2ccc(OC)c(O)c2)C1	Dynein transport -6.29, CHOP inhibitor 99.9 | Dynein inh conf inconclusive | CHOP confirm 96.8
CCOc1ccc(CCNC(=O)c2cccc(C#N)c2)cc1OCC	none
COC(=O)c1ccccc1NC(=O)c1cc(-c2ccco2)on1	none (no result: Dynein transport, CHOP inhibitor)
CCOC(=O)c1c(C)sc2c1N(C(=O)CCl)c1cc(Cl)ccc1S2	Dynein transport -3.97 (no result: CHOP inhibitor) | Dynein inh conf active | CHOP confirm inactive
CCOC(=O)c1sc2nc(N3CCCC3)c3c(c2c1N)CC(C)(C)OC3	none
Cn1c(=O)c2sccc2n2c(CCCC(=O)NCc3ccco3)nnc12	none (no result: Dynein transport, CHOP inhibitor)
COc1cc2[nH]c3c(Cl)ncnc3c2cc1OC	none
CCc1ccc(CN(C)C(=O)C2CCC(=O)N(CC3CCCCC3)C2)cc1 (stereo unspecified)	none (no result: Dynein transport, CHOP inhibitor)
BrC(=C\c1ccccc1)/C=N/n1cnnc1	Dynein transport -3.7, CHOP inhibitor 105.8 (no result: UPR CHOP act, UPR XBP1 act) | Dynein inh conf active | CHOP confirm inactive
CC1(C)C(=O)Nc2ccccc2N1C(=O)COC(=O)Cc1ccccc1F	none (no result: Dynein transport, p-CIP stab down, CHOP inhibitor)
CN(Cc1ccc(Cl)cc1)C(=O)CCl	Dynein transport -6.22, CHOP inhibitor 104.4 | Dynein inh conf active | CHOP confirm inactive
O=C1C=CC(O)(c2cc(=O)c3c(O)cc(O)cc3o2)C=C1	B2AR ag 45.1, Dynein transport -6.75, CHOP inhibitor 108.0 | Dynein inh conf active | CHOP confirm 121.7
Cc1cc(Sc2ncnc(N)c2[N+](=O)[O-])ncn1	Dynein transport -5.68, CHOP inhibitor 106.2 | Dynein inh conf active | CHOP confirm inactive
CC(=O)c1c(C)[nH]c(C(=O)NCC2CCCCC2)c1C	none (no result: Dynein transport, CHOP inhibitor)
Cc1ccc(-n2ncc(Br)c(Br)c2=O)cc1	Dynein transport -5.9, CHOP inhibitor 104.8 (no result: UPR CHOP act, UPR XBP1 act) | Dynein inh conf active | CHOP confirm 120.8
Cn1c(=O)c([N+](=O)[O-])c(Cl)c2ccccc21	B2AR ag 89.1, Dynein transport -6.31, CHOP inhibitor 108.1 (no result: UPR CHOP act, UPR XBP1 act) | Dynein inh conf active | CHOP confirm 140.8
CC(C)C(NC(=O)c1ccccc1)C(=O)NCCc1ccccc1 (stereo unspecified)	none
O=C1CCCCc2sc(Br)c([N+](=O)[O-])c2N1	Dynein transport -6.46, CHOP inhibitor 104.7 | Dynein inh conf active | CHOP confirm inactive
Cc1cc(C)n(-c2nnc(C)n2NS(C)(=O)=O)n1	none
Cc1cc(Sc2nc(N)ncc2[N+](=O)[O-])ncn1	Dynein transport -5.01, CHOP inhibitor 105.9 | Dynein inh conf active | CHOP confirm inactive
Cc1ccc(-c2nnc3c(C(F)(F)F)nc4ccccc4n23)cc1	none
CCN(CC)C(=O)CN(c1ccc2c(c1)OCO2)S(C)(=O)=O	none
N#Cc1cccc(C#N)c1Oc1ccc(S(=O)(=O)Nc2ccc(Cl)cc2)cc1	none
COc1ccc(-n2nc3c(N4CCC(C(=O)NCC(C)c5ccccc5)CC4)nnc(C)c3c2C)cc1 (stereo unspecified)	none (no result: Dynein transport, CHOP inhibitor)
Cc1ccc(S(=O)(=O)/N=C(\Sc2ccccc2)c2ccccc2)cc1	Dynein transport -3.52, CHOP inhibitor 106.7 | Dynein inh conf active | CHOP confirm inactive
Cc1ccc(NC(=O)CN2CCOCC2)cc1C	none (no result: Dynein transport, CHOP inhibitor)
COCc1c(C(=O)N/N=C/c2ccc(C)o2)nnn1-c1nonc1N	none (no result: Dynein transport, CHOP inhibitor)
NC(=O)NC(CC(=O)NNC(=O)c1cccs1)c1ccc(Cl)cc1 (stereo unspecified)	none (no result: Dynein transport, p-CIP stab down, CHOP inhibitor)
Cn1c(=O)[nH]c(=O)c2c1nc(SCC(O)CCl)n2Cc1ccccc1 (stereo unspecified)	none (no result: Dynein transport, CHOP inhibitor)
CCOc1ccc(-c2n[nH]c(C)c2Oc2ccccc2OC)c(O)c1	none
CSc1nnc(C)c(=O)n1COC(=O)c1ccc(S(=O)(=O)N2CCCC2)cc1	none
